pEC50, pIC50, pKi: −log10 of the molar value.
Tests used:
[1] = target: 11-beta-hydroxysteroid dehydrogenase 1 (Mus musculus, UniProt P50172); test: Inhibition of recombinant mouse 11beta-HSD1 expressed in HEK293 cell microsomes using [3H]cortisone as substrate after 4 hrs by homogeneous immuno-radiometric scintillation proximity assay
[2] = target: T1, Nuclear receptor subfamily 1 group I member 2 (Homo sapiens, UniProt O75469); test: Activation of PXR (unknown origin); type: ADME
T1 sequence (O75469 whole entry): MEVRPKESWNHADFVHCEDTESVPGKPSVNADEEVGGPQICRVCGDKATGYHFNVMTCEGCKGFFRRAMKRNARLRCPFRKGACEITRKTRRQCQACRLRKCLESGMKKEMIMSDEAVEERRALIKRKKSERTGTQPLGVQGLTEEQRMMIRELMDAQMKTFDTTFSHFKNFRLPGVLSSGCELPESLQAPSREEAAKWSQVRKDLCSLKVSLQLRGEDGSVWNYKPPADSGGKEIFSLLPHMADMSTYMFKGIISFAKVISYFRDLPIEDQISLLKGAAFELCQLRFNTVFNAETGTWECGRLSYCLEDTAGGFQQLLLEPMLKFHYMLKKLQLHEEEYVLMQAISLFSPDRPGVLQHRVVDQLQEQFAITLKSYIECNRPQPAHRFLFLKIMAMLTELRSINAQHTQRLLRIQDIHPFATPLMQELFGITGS

[3] = Aqueous solubility of the compound at pH 6.5 using crystalline sample; type: physicochemical
[4] = Aqueous solubility of the compound at pH 1 using crystalline sample; type: physicochemical
[5] = Stability of the compound in aqueous buffer at pH 1.1 to pH 7.4 at 40 degC measured after 1 week; type: physicochemical; conditions: pH 1.1, 168 h
[6] = Stability of the compound at 50 degC measured after 12 weeks using crystalline solid sample; type: physicochemical; conditions: 2016 h
[7] = Stability of the compound under high intensity light/UV light measured after 12 weeks using crystalline solid sample; type: physicochemical; conditions: 2016 h
[8] = Stability of the compound in solid state; type: physicochemical
[9] = Stability of the compound in oxidative solution; type: physicochemical
[10] = Stability of the compound in hydrolytic solution; type: physicochemical
[11] = target: 11-beta-hydroxysteroid dehydrogenase 1 (Homo sapiens, UniProt P28845); test: Inhibition of recombinant human 11beta-HSD1 expressed in HEK293 cell microsomes using [3H]cortisone as substrate after 4 hrs by homogeneous immuno-radiometric scintillation proximity assay; type: cell-based
[12] = Inhibition of recombinant cynomolgus monkey 11beta-HSD1 expressed in HEK293 cell microsomes using [3H]cortisone as substrate after 4 hrs by homogeneous immuno-radiometric scintillation proximity assay; set-up: species or system Macaca fascicularis
Mus musculus [13] = test: In-vivo inhibition of 11beta-HSD1 in po dosed diet induced obese mouse assessed as reduction in conversion of dehydrocorticosterone to corticosterone pretreated for 30 to 60 mins followed by dehydrocorticosterone addition and measured after 30 to 120 mins by enzyme immunosorbent assay; type: functional
Cynomolgus monkey = test: In-vivo inhibition of 11beta-HSD1 in po cynomolgus monkey assessed as reduction in conversion of dehydrocorticosterone to corticosterone pretreated for 30 to 60 mins followed by dehydrocorticosterone addition and measured after 30 to 120 mins by enzyme immunosorbent assay; type: functional; conditions: Macaca fascicularis
[14] = Selectivity ratio of ED50 for inhibition of 11beta-HSD1 in po dosed diet induced obese mouse to ED50 for inhibition of 11beta-HSD1 in po cynomolgus monkey; type: functional
Mus musculus [15] = test: Ex vivo inhibition of 11beta-HSD1 in diet induced obese mouse adipose tissue assessed as reduction in conversion of dehydrocorticosterone to corticosterone administered via oral gavage pretreated for 3 hrs followed by dehydrocorticosterone addition by LC-MS analysis; type: functional
Mus musculus [16] = test: Selectivity ratio of ED50 for inhibition of 11beta-HSD1 in po dosed diet induced obese mouse to ED50 for ex vivo inhibition of 11beta-HSD1 in diet induced obese mouse adipose tissue administered via oral gavage; type: functional
[17] = Oral bioavailability in Balb/C mouse at 10 mg/kg by LC-MS/MS analysis; type: ADME, organism-based; conditions: in vivo
Method in brief: (§1)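 Given orally as a homogenized suspension, to mouse and to cynomolgus monkey.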

[18] = Ratio of drug level in adipose tissue to plasma in diet induced obese mouse administered via oral gavage; type: ADME; conditions: adipose tissue and plasma
[19] = Volume of distribution at steady state in Balb/C mouse at 5 mg/kg, iv by LC-MS/MS analysis; type: ADME, organism-based; conditions: in vivo, read-out: Vdss
[20] = Volume of distribution at steady state in cynomolgus monkey at 1 mg/kg, iv by LC-MS/MS analysis; type: ADME, organism-based, Macaca fascicularis; conditions: in vivo, read-out: Vdss
[21] = Total plasma clearance in Balb/C mouse at 5 mg/kg, iv by LC-MS/MS analysis; type: ADME, organism-based
[22] = Total plasma clearance in cynomolgus monkey at 1 mg/kg, iv by LC-MS/MS analysis; type: ADME, organism-based, Macaca fascicularis
[23] = Oral bioavailability in cynomolgus monkey at 1.47 mg/kg by LC-MS/MS analysis; type: ADME, organism-based, Macaca fascicularis; conditions: in vivo; method in brief: as §1
[24] = Permeability of the compound by PAMPA; type: ADME; conditions: read-out: permeability
[25] = Protein binding in human plasma; type: ADME, cell-free; conditions: read-out: PPB (converted)
[26] = Protein binding in cynomolgus monkey plasma; type: ADME, cell-free, Macaca fascicularis; conditions: read-out: PPB (converted)
[27] = Protein binding in mouse plasma; type: ADME, cell-free; conditions: read-out: PPB (converted)
Cytochrome P450 3A4 = Cytochrome P450 3A4 (Homo sapiens, UniProt P08684); test: Inhibition of human CYP3A4; type: ADME
Cytochrome P450 2C9 = Cytochrome P450 2C9 (Homo sapiens, UniProt P11712); test: Inhibition of human CYP2C9; type: ADME
Cytochrome P450 2C19 = Cytochrome P450 2C19 (Homo sapiens, UniProt P33261); test: Inhibition of human CYP2C19; type: ADME
Cytochrome P450 2D6 = Cytochrome P450 2D6 (Homo sapiens, UniProt P10635); test: Inhibition of human CYP2D6; type: ADME
Cytochrome P450 1A2 = target: T2, Cytochrome P450 1A2 (Homo sapiens, UniProt P05177); test: Inhibition of human CYP1A2; type: ADME
T2 sequence (P05177 whole entry): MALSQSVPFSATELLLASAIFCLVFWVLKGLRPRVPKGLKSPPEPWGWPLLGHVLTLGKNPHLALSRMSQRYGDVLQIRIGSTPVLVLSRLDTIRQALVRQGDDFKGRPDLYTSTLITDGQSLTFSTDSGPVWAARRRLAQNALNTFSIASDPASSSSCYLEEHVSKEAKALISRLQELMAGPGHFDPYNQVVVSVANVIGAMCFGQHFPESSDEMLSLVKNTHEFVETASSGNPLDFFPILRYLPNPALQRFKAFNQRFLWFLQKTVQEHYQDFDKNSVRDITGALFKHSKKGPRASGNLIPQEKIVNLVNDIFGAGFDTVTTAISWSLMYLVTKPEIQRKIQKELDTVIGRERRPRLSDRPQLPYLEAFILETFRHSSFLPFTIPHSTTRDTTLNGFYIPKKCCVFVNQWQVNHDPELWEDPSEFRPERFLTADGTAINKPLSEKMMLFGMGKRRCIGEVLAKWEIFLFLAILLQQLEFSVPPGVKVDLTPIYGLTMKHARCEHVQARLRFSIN

[28] = Ratio of drug level in liver to plasma in diet induced obese mouse administered via oral gavage; type: ADME; conditions: liver and plasma
[29] = Stability in human microsomes assessed as parent compound remaining after 30 mins; type: ADME, Microsome; conditions: read-out: Stability
[30] = Stability in mouse microsomes assessed as parent compound remaining after 30 mins; type: ADME, Microsome; conditions: read-out: Stability
[31] = Stability in rat microsomes assessed as parent compound remaining after 30 mins; type: ADME, Microsome; conditions: read-out: Stability
[32] = Stability in cynomolgus monkey microsomes assessed as parent compound remaining after 30 mins; type: ADME, Macaca fascicularis, Microsome; conditions: read-out: Stability
hERG (KCNH2) [33] = target: T3, hERG (KCNH2) (Homo sapiens, UniProt Q12809); test: Inhibition of human ERG at 10 uM by whole-cell patch clamp method relative to control
hERG (KCNH2) [34] = target: T3, hERG (KCNH2); test: Inhibition of human ERG at 30 uM by whole-cell patch clamp method relative to control
[35] = Genotoxicity in Escherichia coli by SOS chromotest; type: toxicity
[36] = Genotoxicity in Salmonella typhimurium by Ames test; type: toxicity; conditions: salmonella enterica subsp. enterica serovar typhimurium
[37] = Toxicity in mouse up to 100 mg/kg, po administered as single dose; type: organism-based; conditions: in vivo
[38] = Toxicity in cynomolgus monkey assessed as emesis up to 100 mg/kg, po administered as single dose; type: organism-based, Macaca fascicularis; conditions: in vivo
[39] = Efflux ratio of permeability from basolateral to apical side over apical to basolateral side in human Caco2 cells at 3 uM; conditions: caco-2, 3 µM

Chain of 11-beta-hydroxysteroid dehydrogenase 1 (Mus musculus, UniProt P50172) (P50172 whole entry): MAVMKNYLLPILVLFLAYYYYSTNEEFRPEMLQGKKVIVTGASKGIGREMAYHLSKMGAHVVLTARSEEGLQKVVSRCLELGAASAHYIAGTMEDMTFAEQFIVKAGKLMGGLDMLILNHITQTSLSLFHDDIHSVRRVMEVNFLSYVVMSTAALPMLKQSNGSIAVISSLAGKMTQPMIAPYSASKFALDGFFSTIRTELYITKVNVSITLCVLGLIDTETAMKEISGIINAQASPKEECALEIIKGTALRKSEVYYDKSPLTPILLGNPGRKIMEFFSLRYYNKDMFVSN
T3 sequence (Q12809 whole entry): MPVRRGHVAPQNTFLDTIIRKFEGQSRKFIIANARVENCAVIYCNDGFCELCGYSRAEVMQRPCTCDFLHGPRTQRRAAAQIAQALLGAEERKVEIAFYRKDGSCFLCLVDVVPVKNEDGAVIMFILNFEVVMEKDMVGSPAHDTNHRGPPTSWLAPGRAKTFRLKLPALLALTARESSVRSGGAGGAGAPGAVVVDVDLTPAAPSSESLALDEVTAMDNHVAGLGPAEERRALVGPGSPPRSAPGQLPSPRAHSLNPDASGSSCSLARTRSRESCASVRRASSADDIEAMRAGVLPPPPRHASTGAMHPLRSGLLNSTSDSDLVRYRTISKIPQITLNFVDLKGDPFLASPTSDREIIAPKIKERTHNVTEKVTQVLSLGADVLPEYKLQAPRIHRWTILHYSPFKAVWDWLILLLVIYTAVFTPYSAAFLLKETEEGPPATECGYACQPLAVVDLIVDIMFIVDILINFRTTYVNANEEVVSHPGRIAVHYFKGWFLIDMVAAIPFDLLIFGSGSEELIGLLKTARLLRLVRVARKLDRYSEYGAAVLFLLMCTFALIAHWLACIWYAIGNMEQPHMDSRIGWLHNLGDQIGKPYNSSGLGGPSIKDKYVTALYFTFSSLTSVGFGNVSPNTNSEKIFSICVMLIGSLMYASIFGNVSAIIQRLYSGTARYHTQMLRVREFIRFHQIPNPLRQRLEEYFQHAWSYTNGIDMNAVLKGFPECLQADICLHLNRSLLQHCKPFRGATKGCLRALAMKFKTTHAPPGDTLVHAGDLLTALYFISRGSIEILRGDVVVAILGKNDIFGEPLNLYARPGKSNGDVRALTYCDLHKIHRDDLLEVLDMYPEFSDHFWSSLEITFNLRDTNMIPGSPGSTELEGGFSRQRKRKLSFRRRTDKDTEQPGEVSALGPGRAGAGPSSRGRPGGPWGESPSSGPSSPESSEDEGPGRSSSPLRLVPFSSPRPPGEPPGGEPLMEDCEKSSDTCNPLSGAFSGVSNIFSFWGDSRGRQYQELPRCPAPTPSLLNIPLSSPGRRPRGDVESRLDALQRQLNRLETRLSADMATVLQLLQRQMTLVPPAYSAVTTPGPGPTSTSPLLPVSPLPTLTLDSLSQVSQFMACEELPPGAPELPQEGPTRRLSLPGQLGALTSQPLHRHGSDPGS
Chain of Cytochrome P450 2C9 (P11712 whole entry): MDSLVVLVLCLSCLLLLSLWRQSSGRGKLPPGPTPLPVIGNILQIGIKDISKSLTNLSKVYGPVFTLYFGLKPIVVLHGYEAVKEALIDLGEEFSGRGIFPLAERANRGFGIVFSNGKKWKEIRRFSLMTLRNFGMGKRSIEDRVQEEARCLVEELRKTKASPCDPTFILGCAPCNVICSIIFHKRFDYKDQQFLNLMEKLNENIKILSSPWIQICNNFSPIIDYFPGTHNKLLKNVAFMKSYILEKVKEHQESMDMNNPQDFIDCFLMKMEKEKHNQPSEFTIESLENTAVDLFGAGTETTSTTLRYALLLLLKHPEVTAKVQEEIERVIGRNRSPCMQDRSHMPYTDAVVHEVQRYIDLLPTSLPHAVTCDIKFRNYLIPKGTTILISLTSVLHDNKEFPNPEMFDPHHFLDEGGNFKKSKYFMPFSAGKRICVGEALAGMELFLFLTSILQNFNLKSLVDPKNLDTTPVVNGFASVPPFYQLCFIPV
Chain of 11-beta-hydroxysteroid dehydrogenase 1 (Homo sapiens, UniProt P28845) (P28845 whole entry): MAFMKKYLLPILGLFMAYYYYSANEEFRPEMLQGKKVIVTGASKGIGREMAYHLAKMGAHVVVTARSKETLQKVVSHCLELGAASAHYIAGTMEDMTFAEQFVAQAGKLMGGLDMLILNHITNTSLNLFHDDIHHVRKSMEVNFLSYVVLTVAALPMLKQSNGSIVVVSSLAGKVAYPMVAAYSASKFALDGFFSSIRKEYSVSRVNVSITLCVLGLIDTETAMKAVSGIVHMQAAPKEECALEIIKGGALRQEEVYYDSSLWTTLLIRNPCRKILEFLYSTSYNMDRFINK
Chain of Cytochrome P450 2C19 (P33261 whole entry): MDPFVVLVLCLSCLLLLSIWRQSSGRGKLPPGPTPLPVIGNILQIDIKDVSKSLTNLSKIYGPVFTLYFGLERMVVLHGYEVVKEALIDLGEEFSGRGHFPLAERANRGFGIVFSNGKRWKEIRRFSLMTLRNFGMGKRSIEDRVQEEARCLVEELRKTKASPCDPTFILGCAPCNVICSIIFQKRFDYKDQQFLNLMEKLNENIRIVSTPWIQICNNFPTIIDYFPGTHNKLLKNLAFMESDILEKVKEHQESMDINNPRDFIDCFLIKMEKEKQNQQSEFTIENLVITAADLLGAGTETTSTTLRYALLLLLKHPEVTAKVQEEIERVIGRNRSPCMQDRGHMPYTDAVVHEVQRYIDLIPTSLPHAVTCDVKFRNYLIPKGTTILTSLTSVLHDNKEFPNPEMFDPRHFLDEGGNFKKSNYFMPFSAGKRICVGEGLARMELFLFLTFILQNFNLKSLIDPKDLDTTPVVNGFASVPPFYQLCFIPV
Chain of Cytochrome P450 3A4 (P08684 whole entry): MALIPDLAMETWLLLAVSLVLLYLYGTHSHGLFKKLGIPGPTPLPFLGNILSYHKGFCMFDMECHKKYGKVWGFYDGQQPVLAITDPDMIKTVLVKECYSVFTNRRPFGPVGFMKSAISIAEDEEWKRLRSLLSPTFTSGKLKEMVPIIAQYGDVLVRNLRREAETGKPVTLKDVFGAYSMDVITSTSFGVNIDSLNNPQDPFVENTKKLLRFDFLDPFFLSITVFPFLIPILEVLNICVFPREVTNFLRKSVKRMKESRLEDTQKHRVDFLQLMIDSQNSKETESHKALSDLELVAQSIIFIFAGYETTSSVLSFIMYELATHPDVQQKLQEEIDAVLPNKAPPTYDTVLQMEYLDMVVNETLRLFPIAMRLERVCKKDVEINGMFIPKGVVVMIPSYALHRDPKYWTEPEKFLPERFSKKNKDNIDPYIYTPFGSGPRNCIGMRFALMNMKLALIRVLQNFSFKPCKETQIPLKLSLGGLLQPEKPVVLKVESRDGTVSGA
Chain of Cytochrome P450 2D6 (P10635 whole entry): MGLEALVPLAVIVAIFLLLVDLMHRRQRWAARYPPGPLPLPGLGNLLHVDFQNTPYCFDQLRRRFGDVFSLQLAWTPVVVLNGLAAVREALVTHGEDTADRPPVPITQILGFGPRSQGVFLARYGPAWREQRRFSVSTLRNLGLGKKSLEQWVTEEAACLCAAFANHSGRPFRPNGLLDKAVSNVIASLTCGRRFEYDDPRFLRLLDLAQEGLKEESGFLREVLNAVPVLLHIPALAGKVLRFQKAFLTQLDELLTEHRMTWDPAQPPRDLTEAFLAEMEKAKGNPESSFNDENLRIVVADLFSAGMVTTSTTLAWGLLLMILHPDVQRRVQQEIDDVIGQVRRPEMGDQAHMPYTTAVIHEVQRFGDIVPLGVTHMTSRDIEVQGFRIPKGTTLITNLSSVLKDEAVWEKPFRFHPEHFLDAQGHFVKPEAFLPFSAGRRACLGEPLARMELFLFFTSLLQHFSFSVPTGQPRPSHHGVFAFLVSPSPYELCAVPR

OCC(O)c1cccn2c(C3(c4ccc(Cl)cc4)CC3)nnc12 (configuration not stated)
pIC50 [1]: < 5.00
pEC50 [2]: < 4.30

CC(C)(CCO)c1cccn2c(C3(c4ccc(Cl)cc4)CC3)nnc12
pIC50 [1]: 5.94
pEC50 [2]: 5.89

CC(C)(C(=O)O)c1cccn2c(C3(c4ccc(Cl)cc4)CC3)nnc12
pIC50 [1]: < 5.00
pEC50 [2]: < 4.30

CC(C)(O)c1cccn2c(C3(c4ccc(Cl)cc4)CC3)nnc12.Cl [BMS-823778]
solubility thermodynamic [3]: 0.5 mg/mL
solubility thermodynamic [4]: 220 mg/mL
Stability [5]: Stable
Stability [6]: Stable
Stability [7]: Stable
Stability [8]: Stable
Stability [9]: Stable
Stability [10]: Stable

CC(C)(O)c1cccn2c(C3(c4ccc(Cl)cc4)CC3)nnc12 [BMS-823778 FREE BASE]
pKi [11]: 9.05
pIC50 [1]: 6.22
pKi [1]: 6.42
pEC50 [2]: < 4.30
pKi [12]: 8.15
ED50 (Mus musculus [13]): 34 mg/kg
ED50 (Cynomolgus monkey): 0.6 mg/kg
Ratio ED50 [14]: 57
ED50 (Mus musculus [15]): 5.2 mg/kg
Ratio ED50 (Mus musculus [16]): 6.5
bioavailability [17]: 44%
Kp [18]: 2.5
Vd [19]: 1.2 L/kg
Vd [20]: 2.3 L/kg
clearance [21]: 2.3 mL/min/kg
clearance [22]: 1.2 mL/min/kg
bioavailability [23]: 100%
Papp [24]: > 50 ×10⁻⁶ cm/s
fraction unbound [25]: 0.15
fraction unbound [26]: 0.16
fraction unbound [27]: 0.13
pIC50 (Cytochrome P450 3A4): < 4.52
pIC50 (Cytochrome P450 2C9): < 4.52
pIC50 (Cytochrome P450 2C19): < 4.52
pIC50 (Cytochrome P450 2D6): < 4.52
pIC50 (Cytochrome P450 1A2): < 4.52
Kp [28]: 3.5
remaining at 0.5 h [29]: 96 to 100%
remaining at 0.5 h [30]: 96 to 100%
remaining at 0.5 h [31]: 96 to 100%
remaining at 0.5 h [32]: 96 to 100%
inhibition at 10 µM (hERG (KCNH2) [33]): 19.8%
inhibition at 30 µM (hERG (KCNH2) [34]): 31.2%
Activity [35]: Non-Toxic
Activity [36]: Non-Toxic
Activity [37]: Non-Toxic
Activity [38]: Toxic
Ratio [39]: < 2

Source: ChEMBL document CHEMBL4325920, “Discovery of Clinical Candidate BMS-823778 as an Inhibitor of Human 11β-Hydroxysteroid Dehydrogenase Type 1 (11β-HSD-1)” (ACS Med Chem Lett, 2018)
